Assay outcomes deposited in PubChem BioAssay by Broad Institute.
Rows were chosen to be rich in hits. Some 3.1% of all compounds tested hit in one or more screens of this group.
T cruzi inh = inhibitors of intracellular T. cruzi growth, primary screen, luminescence, NIH3T3 host cells; T. cruzi beta-gal in NIH3T3, 90 h; inhibition, % (concentration not given with the values); 300,000 compounds, 1.4% hits; AID 1885, 2009;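 active = mean inhibition across valid replicates above about 55%, limit read from the data; inconclusive = mean below that limit but half or more replicates reach it; inactive = mean below it, under half of replicates reach it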;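 note: signal also drops with host cell toxicity which is not excluded here; higher percent means less beta-gal luminescence so fewer parasites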
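Assay system: NIH/3T3 host cells with β-galactosidase reporter T. cruzi; input: 5,000 host fibroblasts per well; compound: single 50 nL compound addition per well in DMSO; timing: ≥90 h infection period, 3 h prior cell attachment; measured by: GalScreen β-gal luminescence, detergent lysis, 60 min; evaluation: percent inhibition of parasite-derived β-gal signal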
HIF activator = HIF pathway transcriptional activators, primary screen, cell-based, U2OS HRE-luciferase, luminescence. U2OS HRE-luciferase reporter; normalized: DMSO 0%, desferrioxamine 100%. 300,000 compounds, 0.32% hits. activation, % at 7.5 µM (by protocol);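 active = mean activation of at least 10% of the iron chelator positive control signal, with at least half of replicates also reaching 10%; inconclusive = mean and replicate majority disagree about reaching 10%; inactive = mean and most replicates under 10%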
Beta cell apopt = inhibitors of cytokine-induced beta cell apoptosis, primary screen, luminescence; 300,000 compounds, 0.8% hits; INS-1E cytokine-induced death, ATP luminescence, 48 h; percent of positive-control rescue, neutral wells zero; protection from apoptosis, % (no concentration beside the values);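 active = Every replicate reaches about 75%, or at least half do and their mean reaches it too, limit read from the data; inconclusive = At least half of replicates reach the limit but their mean does not; inactive = Under half of replicates reach the limit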;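 note: higher means more ATP so stronger rescue from cytokine killing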
CSC inhib = cancer stem cell viability inhibitors, primary screen, luminescence. cancer stem cell-like cells viability. inhibition, % at 7.5 µM. 300,000 compounds, 1.1% hits. AID 2717, 2010; in the data active = inhibition above about 75%; inconclusive = no clear call, values can overlap the other calls; tested in HMLE shEcad cells
Calb FLC = C. albicans growth inhibition with fluconazole, primary screen, CaCi-2 strain, Alamar Blue fluorescence | C. albicans CaCi-2 + fluconazole, 48 h | 300,000 compounds, 0.57% hits | AID 1979, 2009 | growth inhibition, % (concentration not given with the values);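 active = growth inhibition above about 58% in most replicates, limit read from the data, passing the limit was not always enough; inconclusive = exactly half the replicates above a set limit; inactive = most replicates below a set limit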;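 note: all wells also contain fluconazole at 8 µg/ml as a sub-toxic cotreatment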
PolyA inhibitor = polyadenylation inhibitors in yeast reporter cells, primary screen, luminescence, S. cerevisiae; S. cerevisiae SKY197-pL101 polyadenylation reporter, beta-gal luminescence; efflux-impaired pdr1/pdr3 knockout yeast; score 100 = 6 SD above DMSO; activity score, % at 12 µM; 300,000 compounds, 0.02% hits;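 active = lowest replicate activity score at least 50, where 100 means six control SD above control mean; inconclusive = lowest score under 50 but half or more replicates reach 50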;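 note: yeast exposed to compound for 9 h at 30 °C; higher score means more reporter readthrough which indicates perturbed polyadenylation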
Each line names hits and unclear results; the compound was inactive in the other large screens; ! = not confirmed by another sample.

C=CCn1c(-c2ccc(N)cc2)nc2ccccc21	none (no result: HIF activator)
COc1ccc(N2CCc3c(C)nc4c(OC)cc(OC)cc4c32)c(OC)c1	T cruzi inh 58
COc1ccccc1-c1cc(C(F)(F)F)nc(S(=O)(=O)CCCC(=O)NC(C)C)n1	HIF activator 24.4
Cc1ccc(OCC(=O)N/N=C\c2c(C)[nH]n(-c3ccccc3)c2=O)c([N+](=O)[O-])c1	Beta cell apopt 87, Calb FLC 106
CCOC(=O)N1CCC(N2CCCC(C(=O)c3ccc4cc(OC)ccc4c3)C2)CC1 (stereo unspecified)	T cruzi inh 56 (no result: Calb FLC, PolyA inhibitor)
COc1ccc(C(=O)C(c2ccccc2)N2CCOCC2)cc1 (stereo unspecified)	none
Cc1ccc(-c2csc(NC(=O)c3ccc(C)o3)n2)cc1	none (no result: Beta cell apopt, CSC inhib)
CCC(=O)NC(c1ccc(C)cc1)c1cc(Cl)c2cccnc2c1O (stereo unspecified)	Beta cell apopt 88 (no result: T cruzi inh, HIF activator, CSC inhib, Calb FLC, PolyA inhibitor)
COc1cc(C)c(N)cc1C(C)C	T cruzi inh 67
Cc1ccc(-n2c(SCC(=O)c3c(N)n(C)c(=O)n(C)c3=O)nc3sc4c(c3c2=O)CCCC4)c(C)c1	T cruzi inh 68.0, Beta cell apopt 102.2
COC(=O)c1sccc1OCc1cccc(OC)c1	none
O=C(Nc1cccc(N2CCCC2)c1)c1cccs1	T cruzi inh 57.4
CCOC(=O)N1CCN(CC(=O)Nc2cc(OCC)ccc2OCC)CC1	none (no result: T cruzi inh, HIF activator, CSC inhib, Calb FLC, PolyA inhibitor)
O=C(Nc1ccn(Cc2c(F)c(F)cc(F)c2F)n1)c1ccc(COc2ccccc2Cl)cc1	T cruzi inh 62.8
CCOC(=O)c1c(NC(=O)Cn2cnc([N+](=O)[O-])n2)sc2c1CCCC2	T cruzi inh 64
O=C(c1ccc(Cl)c(S(=O)(=O)N2CCOCC2)c1)N1CCc2ccccc2C1	none (no result: T cruzi inh, HIF activator, Calb FLC, PolyA inhibitor)
CC1CCN(CCc2nc3cc(NC(=O)COc4ccc(Cl)cc4)ccc3n2C)CC1	none (no result: Beta cell apopt)
CCCCNc1c(-c2ccc(SC(C)CC)cc2)nc2ccccn12 (stereo unspecified)	CSC inhib 92
COc1ccc(C(=O)C[n+]2ccc3c(c2)nnn3-c2ccccc2)cc1	none
CCOc1ccc(NC(=O)CSc2nccn(-c3ccc4c(c3)OCCO4)c2=O)cc1	none
COc1ccc(/C=C/C(=O)Nc2cccnc2Cl)cc1	none
COc1ccc(-c2cc(C(=O)O)c3c(C)nn(-c4ccccn4)c3n2)cc1	none
C#CCOC(=O)CCC(=O)NCCc1ccccc1	none
CC(C)OC(=O)c1c(NC(=O)Cn2cnc([N+](=O)[O-])n2)sc2c1CCCC2	T cruzi inh 105
CC(C)(C)c1cnnn1-c1ccc(/C=N/Nc2ccc([N+](=O)[O-])cc2)cc1	Beta cell apopt 97.3
O=C(NCCCN1CCN(c2ccccc2F)CC1)Nc1ccccc1[N+](=O)[O-]	HIF activator 252
O=C(Nc1cccc(Cl)c1)Nc1nccs1	Calb FLC 80
O=C(CNc1ccccc1)Nc1cccc2ccccc12	none
COc1ccc(OC)c(C(=O)/C=C/c2ccccc2C(F)(F)F)c1	CSC inhib 99.4
O=S(=O)(Cc1cc(Sc2ccc(Cl)cc2)nc(-c2ccccc2)n1)c1ccccc1	T cruzi inh 55
O=[N+]([O-])c1ccc(S(=O)(=O)CC(CN2CCCCC2)N2CCCCC2)cc1 (stereo unspecified)	CSC inhib 78.3
Cc1ccc(NC(=O)Nc2cccc([N+](=O)[O-])c2)cc1F	T cruzi inh 55.3, Beta cell apopt 93.0
O=C(Cc1ccc(N2CCNC2=O)cc1)N1CCCC(Nc2ccc(F)c(F)c2)C1 (stereo unspecified)	CSC inhib 83.5
COc1ccccc1-c1c(C(F)(F)F)oc2cc(OC(=O)c3ccc([N+](=O)[O-])cc3)ccc2c1=O	none (no result: Beta cell apopt, CSC inhib)
O=C(NNC(=O)c1ccccc1OCc1ccccc1)c1ccccc1O	Beta cell apopt 86
Cc1cc2c(cc1C)C(c1cc(Br)ccc1F)CC(=O)N2 (stereo unspecified)	CSC inhib 172.2
Cc1nn(-c2ccccc2)c(Cl)c1/C=N/NC(N)=O	none
COc1ccc(CNCC(O)(c2ccc(F)cc2)c2ccc(F)cc2)cc1	none
CCCCCCSc1ccc(-c2nc3cnccn3c2NCCCC)cc1	CSC inhib 105 (no result: T cruzi inh, HIF activator, Calb FLC, PolyA inhibitor)
CC(C)c1ccc(CNCCCSc2ncccn2)cc1	T cruzi inh 71
Oc1c(C(Nc2cccc(C(F)(F)F)c2)c2ccncc2)ccc2cccnc12 (stereo unspecified)	T cruzi inh 78.6, HIF activator 23.6, Beta cell apopt 78.8, Calb FLC 92.7
CN(C(=O)C(Cl)Cl)C1CC2C=CC1C2 (stereo unspecified)	none
CCC(C)NCCOCCOc1ccc(Cl)c(C)c1C (stereo unspecified)	T cruzi inh 59
Cc1cnc(NC(=O)c2nn(C)cc2[N+](=O)[O-])s1	none (no result: Beta cell apopt, CSC inhib)
COc1ccccc1C1CCCN1Cc1nc(-c2ccc(C)s2)oc1C (stereo unspecified)	none (no result: CSC inhib)
COc1ccc(CC(=O)NCCS(=O)(=O)N2CCN(c3ccccc3OC)CC2)cc1	none
O=C(N/N=C\c1cccc(Cl)c1)c1ccc(Cn2cc(Br)c([N+](=O)[O-])n2)o1	none
CN1CCN(CCCc2c3c(cc4c2CCC4)CCC3)CC1	T cruzi inh 62
CCN(CC)CCNc1ncnc2c1[nH]c1ccc(OC)cc12	none
CCN(CC)CCN(C)C(=O)CCc1nnc(-c2ccc(C)s2)o1	T cruzi inh 57.4
COc1ccc(-c2c(C#N)c(SCC(=O)c3cc4ccccc4oc3=O)nc(C)c2C(=O)Nc2ccccc2)cc1	CSC inhib 105
Cc1ccc(NC(=O)c2c(-c3c(F)cccc3Cl)noc2C)cc1F	Beta cell apopt 96
CN1CCc2cc3c(c4c2[C@H]1[C@H](O)c1ccccc1-4)OCO3	Calb FLC 95
Cc1cc2nc(CCN(Cc3cccnc3)C(=S)Nc3ccc(F)cc3)[nH]c2cc1C	T cruzi inh 61.4 (no result: Beta cell apopt, CSC inhib)
Cc1[nH]c2ccccc2c1N=Nc1ccccc1C(=O)O	none
Cc1onc(-c2c(Cl)cccc2Cl)c1NC(=O)N1CCSCC1	none
Nc1nc(Cl)cc(N2CCC(c3cc(-c4ccc(Cl)cc4Cl)n[nH]3)CC2)n1	none
COc1cc(C(=O)N2CCN(C(=O)Cc3ccccc3)CC2)cc(OC)c1OC	HIF activator 13
COc1ccc(C(=O)NC2c3ccccc3-c3ccccc32)cc1	none
CCOC(=O)C1=C(C)N=c2s/c(=C\c3ccc(O)c([N+](=O)[O-])c3)c(=O)n2C1c1ccccc1OC (stereo unspecified)	none
O=C(Nc1ccc(NC(=O)c2cccs2)cc1)c1cccs1	Calb FLC inconclusive
CNC(=O)c1nnsc1S(=O)(=O)c1ccc(Cl)cc1	T cruzi inh 59.6 (no result: Beta cell apopt, CSC inhib)
